From ChEMBL document CHEMBL3392968 (Eur J Med Chem, 2015)
Values after ≈ are worked out from the molar mass of the structure shown. Active and inactive are the calls of the source. No cut-off for these calls is given here.

Columns and labels:
C6 [1] = assay: Induction of cell cycle arrest in rat C6 cells assessed as accumulation at S phase after 24 and 48 hrs by propidium iodide staining based flow cytometry; assay type: functional
Summary of the method: (§1)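 C6 cells at 5 µM. About 3 × 10^5 cells fixed in 70% cold ethanol overnight at 4 °C, then stained with 20 µg/mL PI plus 100 µg/mL RNase (final). 10^4 cells analysed by flow cytometry (linear FL3), with doublets excluded by FL3-Area/Width gating; G1, S and G2/M fractions taken from DNA content.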

[2] = molecular target: T1, Histone deacetylase (Rattus norvegicus) (UniProt Q6P6W3+Q99P99+Q99P96+Q4QQW4+Q99P97+Q5RJZ2+B1WBY8); assay: Inhibition of HDAC in rat C6 cells assessed as increase in histone H3 acetylation at 5 uM after 6 hrs by flow cytometry (reference value: 4.5%); assay type: cell-based; parameters: scale not given: the % may be the effect or the level left
Summary of the method: (§2)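 C6 cells treated at 5 µM for 6, 15 or 24 h, with DMSO vehicle as control. Fixed in 1% paraformaldehyde, permeabilized with 0.1% Triton X-100, blocked in goat serum. Stained with anti-acetyl-H3 (Lys9) rabbit mAb (1:100, 1 h on ice), then FITC anti-rabbit IgG (20 µg/mL, 45 min). About 10000 events at 488 nm; acetylation quantified from MFI.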

C6 [3] = assay: Induction of cell cycle arrest in rat C6 cells assessed as accumulation at G2/M phase after 24 and 48 hrs by propidium iodide staining based flow cytometry; assay type: functional; summary of the method: as §1
C6 [4] = assay: Induction of cell cycle arrest in rat C6 cells assessed as increase in accumulation at S phase after 72 hrs by propidium iodide staining based flow cytometry; assay type: functional; summary of the method: as §1
C6 [5] = assay: Antimigratory activity against rat C6 cells assessed as cell migration level at 5 uM after 24 hrs by transwell chamber assay (reference value: 60%); assay type: functional, cell-based
Summary of the method: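 C6 cells grown to 70-80% confluency, serum-starved 24 h, then seeded at 10^5 cells/mL in serum-free HAM'S F12 into the upper chamber of an 8 µm-pore transwell; lower chamber held medium with 5% FCS. Compounds (5 µM final) added 2 h after seeding; 24 h at 37 °C. Migrated cells methanol-fixed, DAPI-stained, counted in five fields, scaled to insert area, expressed as % of cells seeded.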

[6] = molecular target: T1, Histone deacetylase (Rattus norvegicus); assay: Inhibition of HDAC in rat C6 cells assessed as increase in histone H3 acetylation at 5 uM after 15 hrs by flow cytometry; assay type: cell-based; summary of the method: as §2
C6 [7] = assay: Induction of cell cycle arrest in rat C6 cells assessed as accumulation at G1 phase after 24 and 48 hrs by propidium iodide staining based flow cytometry; assay type: functional; summary of the method: as §1
[8] = Displacement of [3H]-DTG from sigma 2 receptor guinea pig brain membranes incubated for 120 mins by scintillation counting method; parameters: species or system Cavia porcellus, Membrane
Summary of the method: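 Guinea pig brain membranes (360 µg protein) with 3 nM [3H]DTG and test compound (10^-5 to 10^-10 M) in 50 mM Tris-HCl pH 8.0, 120 min at room temperature, with 400 nM (+)-SKF10,047 masking σ1 sites. Nonspecific binding with 5 µM DTG; PEI-presoaked GF/B filtration, scintillation counting, Ki by EBDA/LIGAND.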

C6 [9] = assay: Cytotoxicity against rat C6 cells assessed as reduction in cell viability at 0.1 to 5 uM after 24 hrs by MTT assay; assay type: functional, cell-based
Summary of the method: (§3)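 C6 cells (HAM'S F12, 10% FBS, 2 mM glutamine, 37 °C, 5% CO2) seeded at 5 × 10^4 cells/well and exposed to 0.1–5 µM for 24, 48 or 72 h. MTT reduction read at 570 nm; viability = A_sample/A_vehicle control × 100. Four independent experiments.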

C6 [10] = assay: Cytotoxicity against rat C6 cells assessed as reduction in cell viability at 0.1 to 5 uM after 48 hrs by MTT assay; assay type: functional; summary of the method: as §3
C6 [11] = assay: Induction of late apoptosis in rat C6 cells after 24 to 72 hrs by Annexin-V/propidium iodide staining based flow cytometry
C6 [12] = assay: Cytotoxicity against rat C6 cells assessed as reduction in cell viability at 0.1 to 5 uM after 72 hrs by MTT assay; assay type: functional; summary of the method: as §3
[13] = molecular target: Sigma non-opioid intracellular receptor 1 (Cavia porcellus, UniProt Q60492); assay: Displacement of [3H]-(+)-pentazocine from sigma 1 receptor guinea pig brain membranes incubated for 150 mins by scintillation counting method; parameters: species or system Membrane
Sequence of Sigma non-opioid intracellular receptor 1 (Q60492 whole entry): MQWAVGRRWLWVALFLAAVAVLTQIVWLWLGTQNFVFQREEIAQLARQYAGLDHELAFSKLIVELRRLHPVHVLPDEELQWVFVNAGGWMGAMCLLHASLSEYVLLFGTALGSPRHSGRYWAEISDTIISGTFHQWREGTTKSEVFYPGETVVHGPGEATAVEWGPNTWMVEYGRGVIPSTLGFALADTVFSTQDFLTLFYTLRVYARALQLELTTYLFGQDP

[14] = Stability in human plasma assessed half life at 1 mg/mL by HPLC method; assay type: ADME, cell-free
Summary of the method: (§4)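 Human or rat plasma, obtained from citrated blood (0.3% citric acid) centrifuged at 3000 × g, diluted to 80% with 0.02 M phosphate buffer pH 7.4, incubated with compound at 37 °C. Samples centrifuged at 5000 × g; supernatant analysed by RP-C18 HPLC; remaining intact compound plotted against time to obtain kobs and half-life.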

C6 [15] = assay: Induction of necrosis in rat C6 cells after 24 to 72 hrs by Annexin-V/propidium iodide staining based flow cytometry
[16] = Stability in rat plasma assessed half life at 1 mg/mL by HPLC method; assay type: ADME, cell-free; summary of the method: as §4
C6 [17] = assay: Cytotoxicity against rat C6 cells assessed as reduction in cell viability at 0.5 to 5 uM after 24 hrs by MTT assay; assay type: functional; summary of the method: as §3
Plasma [18] = assay: Stability in human plasma assessed pseudo-first-order rate constant at 1 mg/mL by HPLC method; assay type: ADME, cell-free; summary of the method: as §4
D(3) dopamine receptor = D(3) dopamine receptor (Rattus norvegicus, UniProt P19020); assay: Displacement of [3H]-7-OH-DPAT from dopamine D3 receptor in rat olfactory tubercle by scintillation counting method; assay type: tissue-based
Sequence of D(3) dopamine receptor (P19020 whole entry): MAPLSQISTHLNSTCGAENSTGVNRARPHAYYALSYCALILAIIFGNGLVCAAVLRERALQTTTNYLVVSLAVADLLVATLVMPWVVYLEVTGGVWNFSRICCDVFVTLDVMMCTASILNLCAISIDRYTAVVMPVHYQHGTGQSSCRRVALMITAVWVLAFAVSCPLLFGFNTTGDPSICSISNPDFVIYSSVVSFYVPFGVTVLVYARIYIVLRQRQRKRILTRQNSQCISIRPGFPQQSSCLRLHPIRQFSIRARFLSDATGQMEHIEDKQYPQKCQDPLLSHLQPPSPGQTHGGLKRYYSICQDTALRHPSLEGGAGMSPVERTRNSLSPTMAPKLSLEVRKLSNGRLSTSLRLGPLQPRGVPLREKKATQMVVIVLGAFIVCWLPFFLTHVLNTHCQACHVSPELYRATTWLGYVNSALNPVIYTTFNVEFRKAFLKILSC

Plasma [19] = assay: Stability in rat plasma assessed pseudo-first-order rate constant at 1 mg/mL by HPLC method; assay type: ADME, cell-free; summary of the method: as §4
D(2) dopamine receptor = D(2) dopamine receptor (Rattus norvegicus, UniProt P61169); assay: Displacement of [3H]-spiperone from dopamine D2 receptor in rat striatum by scintillation counting method
Sequence of D(2) dopamine receptor (P61169 whole entry): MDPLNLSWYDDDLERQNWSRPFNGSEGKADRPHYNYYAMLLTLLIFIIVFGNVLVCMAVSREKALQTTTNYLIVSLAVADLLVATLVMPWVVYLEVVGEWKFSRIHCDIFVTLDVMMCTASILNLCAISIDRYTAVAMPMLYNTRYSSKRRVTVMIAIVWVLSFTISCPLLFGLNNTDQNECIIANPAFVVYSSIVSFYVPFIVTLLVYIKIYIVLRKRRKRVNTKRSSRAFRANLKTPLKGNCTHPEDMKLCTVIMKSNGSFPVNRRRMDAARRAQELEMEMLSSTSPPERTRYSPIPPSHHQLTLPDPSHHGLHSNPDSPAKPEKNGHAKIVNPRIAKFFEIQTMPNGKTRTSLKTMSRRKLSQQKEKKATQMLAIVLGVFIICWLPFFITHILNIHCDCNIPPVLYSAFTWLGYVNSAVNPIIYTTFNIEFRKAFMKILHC

C6 [20] = assay: Induction of necrosis in rat C6 cells after 25 to 72 hrs by Annexin-V/propidium iodide staining based flow cytometry; assay type: functional; details: in the assay text read “24 to 72 hrs” for “25 to 72 hrs”
Summary of the method: (§5)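 C6 cells treated at 5 µM for 24, 48 and 72 h. 2.5 × 10^5 cells stained with Annexin-V-FITC (10 min, room temperature, dark), then PI 5 µg/mL. At least 10^4 events collected (FL1/FL3). Late apoptotic cells were Annexin-V+/PI+; necrotic cells were Annexin-V−/PI+.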

C6 [21] = assay: Induction of late apoptosis in rat C6 cells after 25 to 72 hrs by Annexin-V/propidium iodide staining based flow cytometry; assay type: functional; details: in the assay text read “24 to 72 hrs” for “25 to 72 hrs”; summary of the method: as §5
[22] = molecular target: T1, Histone deacetylase (Rattus norvegicus); assay: Inhibition of HDAC in rat C6 cells assessed as increase in histone H3 acetylation at 5 uM after 24 hrs by flow cytometry (reference value: 4.5%); assay type: cell-based; parameters: scale not given: the % may be the effect or the level left; summary of the method: as §2
[23] = Stability in pH 1.3 0.02 M […] buffer containing 0.1% (v/v) Cremophor ELP assessed as pseudo-first-order rate constant […] by HPLC method; assay type: physicochemical
Summary of the method: (§6)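 Reaction started by adding 1 mL of a 10^-4 M acetonitrile stock to 10 mL of buffer at 37 ± 0.5 °C. Buffers: pH 7.4, 0.02 M phosphate; pH 1.3, 0.02 M chloridric; both with 0.1% (v/v) Cremophor ELP. Followed by RP-C18 HPLC; run in triplicate, with mean rate constants reported.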

[24] = Stability in pH 1.3 0.02 M […] buffer containing 0.1% (v/v) Cremophor ELP assessed as half life […] by HPLC method; assay type: physicochemical; summary of the method: as §6
[25] = Effective permeability of the compound by PAMPA method; assay type: ADME; details: read-out: Peff
Summary of the method: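 PAMPA using a porcine polar brain lipid–impregnated filter. Donor: phosphate buffer pH 7.4/pH 6.5 with 500 µM compound and 20% iPrOH co-solvent; acceptor: same buffer. Incubated 18 h at room temperature; donor and acceptor concentrations measured by HPLC; Peff calculated from volumes, filter area (0.28 cm2) and time.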

[26] = Stability in pH 7.4 0.02 M phosphate buffer containing 0.1% (v/v) Cremophor ELP assessed as pseudo-first-order rate constant […] by HPLC method; assay type: physicochemical; summary of the method: as §6
C6 [27] = assay: Drug metabolism in rat C6 cells assessed as metabolite formation at 5 uM incubated for 24 hrs at 37 degC by LC/MS spectrometry; assay type: ADME, cell-based; details: c6, 24 h
Summary of the method: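 Glioma C6 cells incubated with 5 µM for 24 h at 37 °C. Cell lysates (2 mg) analysed by LC-MS, compared with untreated control lysates, to detect metabolite ions.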

[28] = Stability in pH 7.4 0.02 M phosphate buffer containing 0.1% (v/v) Cremophor ELP assessed as half life at […] by HPLC method; assay type: physicochemical; summary of the method: as §6
[29] = Solubility in water at 50 mg incubated at 25 degC for 1 hr by HPLC method; assay type: physicochemical

SMILES | Activity (C6 [1]) | Activity [2] | Activity (C6 [3]) | Activity (C6 [4]) | Activity (C6 [5]) | Activity [6] | Activity (C6 [7]) | Ki [8] | Activity (C6 [9]) | Activity (C6 [10]) | Activity (C6 [12]) | half-life at 1 mg/mL [14] | half-life at 1 mg/mL [16] | K (Plasma [18]) | Ki (D(3) dopamine receptor) | K (Plasma [19]) | further results
O=C(O)CCCc1ccccc1 [PHENYLBUTANOIC ACID] | inactive | 14% | inactive | inactive | inactive | inactive | inactive | – | – | – | – | – | – | – | – | – | –
Cc1ccccc1NC(=N)Nc1ccccc1C [DITOLYLGUANIDINE] | – | – | – | – | – | – | – | 22 nM | – | – | – | – | – | – | – | – | –
O=C(CCCc1ccccc1)O[C@@H](CCCN1CCC(O)(c2ccc(Cl)cc2)CC1)c1ccc(F)cc1 | inactive | inactive | inactive | Active | Active | inactive | inactive | 118 nM | Dose-dependent effect | 60% | 40% | 90.7 h | 0.224 h | 0.008 h⁻¹ | > 5000 nM | 3.09 h⁻¹ | Activity (C6 [11]): 25%; Ki [13]: 230 nM; Activity (C6 [15]): 25%; Activity (C6 [17]): 50%; Ki (D(2) dopamine receptor): > 5000 nM
O=C(CCCc1ccccc1)O[C@H](CCCN1CCC(O)(c2ccc(Cl)cc2)CC1)c1ccc(F)cc1 | inactive | 16.1% | inactive | Active | Active | inactive | inactive | 52.7 nM | Dose-dependent effect | 60% | 40% | 84.3 h | 0.312 h | 0.008 h⁻¹ | > 5000 nM | 2.22 h⁻¹ | Ki [13]: 87.5 nM; Activity (C6 [20]): 40%; Activity (C6 [17]): 40%; Activity (C6 [21]): 40%; Ki (D(2) dopamine receptor): > 5000 nM; Activity [22]: 7.2%
O[C@H](CCCN1CCC(O)(c2ccc(Cl)cc2)CC1)c1ccc(F)cc1 | – | – | – | – | – | – | – | 32 nM | – | – | – | – | – | – | 1280 nM | – | –
O=C(CCCc1ccccc1)OC(CCCN1CCC(O)(c2ccc(Cl)cc2)CC1)c1ccc(F)cc1 (racemic) | inactive | 14% | inactive | Active | Active | inactive | inactive | – | Dose-dependent effect | 60% | 40% | 92 h | 0.108 h | 0.008 h⁻¹ | – | 6.41 h⁻¹ | IC50 (C6 [9]; C6, 24 h): 5000 nM; K [23]: 0.005 h⁻¹; half-life at 10000 µM [24]: 140 h; Papp [25]: 5.25 ×10⁻⁶ cm/s; Activity (C6 [20]): 35%; K [26]: 0.005 h⁻¹; Drug metabolism (C6 [27]): metabolite_detected; half-life at 10000 µM [28]: 127 h; Activity (C6 [21]): 35%; solubility at 1 h [29]: 1.2 µg/mL (≈ 2.29 µM)
OC(CCCN1CCC(O)(c2ccc(Cl)cc2)CC1)c1ccc(F)cc1 (racemic) [HYDROXYHALOPERIDOL] | inactive | inactive | inactive | inactive | inactive | inactive | inactive | 2 nM | – | inactive | – | – | – | – | – | – | –
O[C@@H](CCCN1CCC(O)(c2ccc(Cl)cc2)CC1)c1ccc(F)cc1 | – | – | – | – | – | – | – | 9.8 nM | – | – | – | – | – | – | 353 nM | – | –
O=C(CCCN1CCC(O)(c2ccc(Cl)cc2)CC1)c1ccc(F)cc1 [HALOPERIDOL] | – | – | – | – | – | – | – | 18 nM | – | – | – | – | – | – | – | – | –
